The values below come from ChEMBL document CHEMBL5649170, “Sustained microglial depletion with CSF1R inhibitor impairs parenchymal plaque development in an Alzheimer's disease model” (Nat Commun, 2019).

Series [1] deals with Dual specificity tyrosine-phosphorylation-regulated kinase 1B (Homo sapiens, UniProt Q9Y463). The series can be described thus: Inhibition of DYRK1B (unknown origin).
The target in series [2] is Glycogen synthase kinase-3 alpha (Homo sapiens, UniProt P49840). The series can be described thus: Inhibition of GSK3A (unknown origin).
Series [3] addresses Tyrosine-protein kinase Yes (Homo sapiens, UniProt P07947). The series can be described thus: Inhibition of YES1 (unknown origin).
Series [4] can be described thus: AUC (0 to infinity) in monkey at 1.35 mg/kg, iv administered as single dose. It counts as ADME, organism-based, Macaca mulatta. The note with it: rhesus monkey, in vivo.
Series [5] in a line: Volume of distribution at steady state in dog at 1.00 mg/kg, iv administered as single dose. It counts as ADME, organism-based, Canis lupus familiaris. The note with it: in vivo, read-out: Vdss.
Series [6] can be described thus: AUC (0 to 24 hrs) in mouse plasma at 300 ppm administered as rodent chow for 14 days. The note with it: route po, time 14 day. The class given is ADME, cell-free.
A short description of series [7]: Ratio of drug concentration in 5XFAD mouse brain to plasma at 1200 ppm administered as rodent chow for 180 days. It counts as ADME, cell-free. The settings on record: brain and plasma, route po, time 180 day, read-out: BPR.
Series [8] relates to Mus musculus. The series can be described thus: Effect on circulating leukocytes in wildtype mouse assessed as percentage of CD45+/PI- cells expressing CD11b at 1200 ppm administered as rodent chow for 10 to 24 weeks (reference value: 6.22 to 25.7 %). It counts as functional. The note with it: route po, time 10-24 weeks.
Series [9] concerns Mus musculus. The series can be described thus: Antialzheimer activity in 5XFAD mouse assessed as number of triads at 1200 ppm administered as rodent chow for 10 to 24 weeks by Y-maze test (reference value: 3 to 9). The class given is functional. The note with it: route po, time 10-24 weeks. Summed up:
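Y-maze: the sequence of arm entries was scored live and video-recorded. Triads were counted as sequential entries into three different arms. Mice had received 1200 ppm PLX5622 or control chow from 1.5 months of age.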

The test system of series [10] is Mus musculus. Kind of series: Antialzheimer activity in 5XFAD mouse assessed as number of Thio-S positive plaques per FOV in somatosensory cortex at 1200 ppm administered as rodent chow starting from 1.5 months and measured after 7 months by Thio-S staining based confocal microscopic analysis (reference value: 22 to 106). The class given is functional. The note with it: route po, time 5.5 months, 4015 h.

For series [11], the target named is T1, Macrophage colony-stimulating factor 1 receptor (Mus musculus) (UniProt P09581).
T1 sequence (whole entry): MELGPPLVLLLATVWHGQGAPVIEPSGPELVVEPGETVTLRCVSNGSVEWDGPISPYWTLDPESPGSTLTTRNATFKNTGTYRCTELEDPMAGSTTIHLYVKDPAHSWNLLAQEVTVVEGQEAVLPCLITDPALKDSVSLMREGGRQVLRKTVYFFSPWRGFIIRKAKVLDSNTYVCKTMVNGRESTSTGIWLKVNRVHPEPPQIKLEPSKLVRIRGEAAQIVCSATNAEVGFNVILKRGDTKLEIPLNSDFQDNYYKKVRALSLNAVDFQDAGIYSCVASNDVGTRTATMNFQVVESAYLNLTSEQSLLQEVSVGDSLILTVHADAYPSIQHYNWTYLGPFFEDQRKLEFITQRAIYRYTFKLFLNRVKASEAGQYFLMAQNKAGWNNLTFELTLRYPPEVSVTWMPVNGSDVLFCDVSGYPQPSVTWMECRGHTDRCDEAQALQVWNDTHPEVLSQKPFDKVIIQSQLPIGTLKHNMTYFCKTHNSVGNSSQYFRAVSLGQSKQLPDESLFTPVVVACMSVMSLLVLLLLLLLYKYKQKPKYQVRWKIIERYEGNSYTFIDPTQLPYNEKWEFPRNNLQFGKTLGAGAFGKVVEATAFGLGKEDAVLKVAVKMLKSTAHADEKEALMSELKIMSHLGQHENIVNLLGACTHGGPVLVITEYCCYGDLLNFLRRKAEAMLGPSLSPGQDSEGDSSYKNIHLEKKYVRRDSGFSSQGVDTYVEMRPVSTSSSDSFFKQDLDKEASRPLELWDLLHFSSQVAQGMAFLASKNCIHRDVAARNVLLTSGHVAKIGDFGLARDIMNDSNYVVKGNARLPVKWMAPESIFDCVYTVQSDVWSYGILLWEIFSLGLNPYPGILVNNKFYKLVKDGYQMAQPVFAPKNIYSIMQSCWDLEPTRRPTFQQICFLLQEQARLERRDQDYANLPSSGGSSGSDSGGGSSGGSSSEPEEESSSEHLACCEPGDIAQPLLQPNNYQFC
The series can be described thus: In vivo inhibition of CSF1R in wildtype mouse assessed as iron reactivity by measuring hemosiderin intensity of prussian blue staining in thalamus at 1200 ppm administered as rodent chow starting from 1.5 months and measured after 4 months by confocal microscopic analysis (reference value: 0.1 to 2.451 a.u.). It counts as functional. The settings on record: route po, time 2.5 months. Summed up:
(§1)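 Wild-type or 5xFAD mice fed PLX5622 (1200 ppm) in AIN-76A chow from 1.5 months of age, examined in 4- and 7-month-old cohorts. Brain sections stained with a Prussian blue kit per kit instructions to detect iron deposits (microbleeds).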

The test system of series [12] is Mus musculus. Kind of series: Antialzheimer activity in 5XFAD mouse assessed as iron reactivity by measuring hemosiderin intensity of prussian blue staining in thalamus at 1200 ppm administered as rodent chow starting from 1.5 months and measured after 7 months by confocal microscopic analysis (reference value: 0.39 to 3.131 a.u.). It counts as functional. The note with it: route po, time 5.5 months, 4015 h. Summed up: as §1

In series [13] the test system is Mus musculus. The series can be described thus: Effect on APP processing pathway in wildtype mouse assessed as full length APP protein signal intensity in cortex at 1200 ppm administered as rodent starting from 1.5 months and measured after 7 months (reference value: 0.124 to 27.917 %). The class given is functional. The note with it: route po, time 5.5 months, 4015 h.

In series [14] the test system is Mus musculus. The series can be described thus: Antialzheimer activity in 5XFAD mouse assessed as ApoE immunoreactivity by measuring APP volume per number of Thio-S positive deposits at 1200 ppm administered as rodent chow starting from 1.5 months and measured after 7 months by immunolabeling based confocal microscopic analysis (reference value: 6.415 to 29.760 microm3). It counts as functional. The settings on record: route po, time 5.5 months, 4015 h.

Series [15] in a line: Effect on Gls gene expression in wildtype mouse hippocampus assessed as percent change in Reads Per kilo base per Million mapped reads at 1200 ppm administered as rodent chow starting from 1.5 months and measured after 7 months by RNA-Seq analysis (reference value: 89.231 to 109.618 %). The class given is functional. The settings on record: route po, time 5.5 months, 4015 h.

Series [16] in a line: Prevention of Rtn4r gene downregulation in 5XFAD mouse hippocampus assessed as percent change in Reads Per kilo base per Million mapped reads at 1200 ppm administered as rodent chow starting from 1.5 months and measured after 7 months by RNA-Seq analysis (reference value: 53.880 to 87.869 %). The class given is functional. The note with it: route po, time 5.5 months, 4015 h.

The nature of series [17]: Prevention of Rnf217 gene downregulation in 5XFAD mouse hippocampus assessed as percent change in Reads Per kilo base per Million mapped reads at 1200 ppm administered as rodent chow starting from 1.5 months and measured after 7 months by RNA-Seq analysis (reference value: 66.726 to 80.840 %). The note with it: route po, time 5.5 months, 4015 h. It counts as functional.

Series [18] addresses T1, Macrophage colony-stimulating factor 1 receptor (Mus musculus). Kind of series: In vivo inhibition of CSF1R in wildtype mouse assessed as number of Iba1 positive cells per FOV in […] cortex at 1200 ppm administered as rodent chow starting from 1.5 months to 4 months followed by compound removal and measured after 1 months by immunolabelling based confocal microscopic analysis (reference value: 193 to 236). It counts as functional. The settings on record: route po, time 2.5 months.

For series [19], the system named is Mus musculus. Kind of series: Antialzheimer activity in 5XFAD mouse assessed as microglial elimination in brain at 1200 ppm administered as rodent chow by Thio-S staining based confocal microscopic analysis. The settings on record: route po.

As a reminder, the IC50 is the concentration that gives 50% inhibition. Broadly, the AUC(0-inf) is total exposure, with the tail of the curve extrapolated. One may read the AUC as the area under the concentration-time curve, a measure of exposure.

SMILES strings stand for the structures. Active and inactive are the calls of the source. The calls are words filed in the database; no cut-off is given here.

Sequence of Dual specificity tyrosine-phosphorylation-regulated kinase 1B (Q9Y463 whole entry): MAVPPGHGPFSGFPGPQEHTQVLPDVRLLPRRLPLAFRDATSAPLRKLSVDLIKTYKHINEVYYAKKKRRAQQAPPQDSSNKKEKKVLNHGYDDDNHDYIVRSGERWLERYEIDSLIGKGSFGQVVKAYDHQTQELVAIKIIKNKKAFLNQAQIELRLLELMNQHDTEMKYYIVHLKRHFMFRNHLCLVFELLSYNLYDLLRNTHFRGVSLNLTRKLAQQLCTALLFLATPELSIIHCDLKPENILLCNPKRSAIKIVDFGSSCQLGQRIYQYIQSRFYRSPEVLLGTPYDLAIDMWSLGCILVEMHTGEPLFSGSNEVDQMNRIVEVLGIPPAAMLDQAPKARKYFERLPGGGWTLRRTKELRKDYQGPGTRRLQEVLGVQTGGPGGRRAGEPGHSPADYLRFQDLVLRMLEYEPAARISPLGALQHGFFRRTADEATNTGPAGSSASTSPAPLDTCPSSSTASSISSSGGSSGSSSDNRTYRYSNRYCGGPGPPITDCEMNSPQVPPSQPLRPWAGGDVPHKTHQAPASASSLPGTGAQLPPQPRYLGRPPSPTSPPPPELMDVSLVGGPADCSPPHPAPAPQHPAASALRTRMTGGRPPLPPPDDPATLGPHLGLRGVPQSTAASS
Sequence of Tyrosine-protein kinase Yes (P07947 whole entry): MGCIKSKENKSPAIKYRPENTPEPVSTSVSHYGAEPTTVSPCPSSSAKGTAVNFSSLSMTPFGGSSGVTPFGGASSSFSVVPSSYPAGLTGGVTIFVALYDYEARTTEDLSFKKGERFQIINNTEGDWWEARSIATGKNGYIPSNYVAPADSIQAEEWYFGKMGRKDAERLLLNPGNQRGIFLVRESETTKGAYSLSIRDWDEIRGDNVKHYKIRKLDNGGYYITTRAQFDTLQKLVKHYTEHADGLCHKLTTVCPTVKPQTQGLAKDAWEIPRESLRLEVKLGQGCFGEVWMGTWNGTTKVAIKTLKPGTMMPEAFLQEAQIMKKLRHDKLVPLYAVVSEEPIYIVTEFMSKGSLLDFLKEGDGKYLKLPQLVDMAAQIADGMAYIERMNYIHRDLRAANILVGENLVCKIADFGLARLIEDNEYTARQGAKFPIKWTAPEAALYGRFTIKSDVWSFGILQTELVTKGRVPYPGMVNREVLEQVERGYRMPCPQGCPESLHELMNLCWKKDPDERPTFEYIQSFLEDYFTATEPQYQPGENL
Sequence of Glycogen synthase kinase-3 alpha (P49840 whole entry): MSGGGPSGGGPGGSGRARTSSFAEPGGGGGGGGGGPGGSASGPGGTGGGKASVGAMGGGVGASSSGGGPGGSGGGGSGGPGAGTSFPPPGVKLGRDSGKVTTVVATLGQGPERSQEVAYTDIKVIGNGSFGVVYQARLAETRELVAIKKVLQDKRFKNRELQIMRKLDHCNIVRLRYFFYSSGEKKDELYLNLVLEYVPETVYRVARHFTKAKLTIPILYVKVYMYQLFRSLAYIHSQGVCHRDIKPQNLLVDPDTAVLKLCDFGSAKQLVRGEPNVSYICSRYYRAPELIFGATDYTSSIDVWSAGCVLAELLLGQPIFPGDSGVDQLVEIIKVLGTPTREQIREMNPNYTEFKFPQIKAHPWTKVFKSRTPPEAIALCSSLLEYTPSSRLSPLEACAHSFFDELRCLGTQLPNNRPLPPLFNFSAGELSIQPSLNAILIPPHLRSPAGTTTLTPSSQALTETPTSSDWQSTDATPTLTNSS

With `COc1ncc(F)cc1CNc1ccc(Cc2c[nH]c3ncc(C)cc23)c(F)n1` [PLX-5622], the IC50 in series [1], in [2] and in series [3] was more than 1 µM in each case. In [4], this compound registered an AUC(0-inf) of 2100 ng·h/mL. Also, the Vd in series [5] amounted to 2.3 L/kg. The compound further showed an AUC at 336 h in [6] of 104000 ng·h/mL. In [7], the Kp at 4320 h stood at 0.26. Further, the Activity in series [8] turned out to be 18.9%; in series [9], 2; in series [10], 2; in [13] it was 0.823%; in [14], 10.459 um3; in [15] it was 68.459%. For the same compound, the Activity in series [16] was found to be 95.841%; in [17] it was 95.371%; in series [18] it was 51. For the same compound, the Flu intensity turned out to be 0.273 a.u in [11] and 0.1 a.u in series [12]. Besides, the outcome in series [19] was Active.
